Experimental data published in PMC3131532 (Chemistry & biology, 2011).

What was measured:
[1] = test system: PfSENP activity in parasite lysates; assay: PfSUMO-pro processing assay in parasite lysates; type: biochemical, Plasmodium falciparum; details: mixed stage lysates; VEA-260 0–200 µM; NEM 10 mM; hSUMO-VS 10 µM
Outline: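 Soluble mixed-stage parasite lysate was pretreated with test compound, NEM or hSUMO-VS, then given PfSUMO-pro substrate. For the library screen, 10 µg lysate was preincubated 30 min at room temperature with 100 µM (final) test compound from a DMSO stock. PfSUMO-pro was then added at 10 µM final for 1 h at 37°C. Reactions were quenched with SDS loading dye, resolved by SDS-PAGE and stained with Gelcode Blue. Controls were DMSO-treated lysate and substrate without lysate.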

PfSENP1 [2] = molecular target: T1, PfSENP1 (Plasmodium falciparum, UniProt Q8I583); assay: PfSUMO-pro cleavage assay with recombinant PfSENP1; type: biochemical; details: gel assay; VEA-260 0–200 µM; JCP analogs 0–300 µM; NEM 10 mM
Outline: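 Recombinant PfSENP1, His6-tagged (imidazole-eluted) or untagged (released from CPD fusion with 100 µM InsP6), expressed in E. coli BL21(DE3) for 3 hr at 30°C after 0.1 mM IPTG induction. Enzyme pretreated with test compound or 10 mM N-ethylmaleimide; for the 0–200 µM series, PfSENP1 was 100 nM. PfSUMO-pro then added; reactions run on SDS-PAGE with Coomassie-type staining. No-enzyme substrate lane served as control.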

PfSENP1 [3] = molecular target: T1, PfSENP1; assay: SENP fluorogenic substrate; type: biochemical; details: read-out: IC50 PfSENP1; substrate QTGG-AFC
hSENP1 = molecular target: T2, hSENP1 (Homo sapiens, UniProt Q9P0U3); assay: SENP fluorogenic substrate; type: biochemical; details: read-out: IC50 hSENP1; substrate QTGG-AFC
T2 sequence (Q9P0U3 419-644 limits assumed): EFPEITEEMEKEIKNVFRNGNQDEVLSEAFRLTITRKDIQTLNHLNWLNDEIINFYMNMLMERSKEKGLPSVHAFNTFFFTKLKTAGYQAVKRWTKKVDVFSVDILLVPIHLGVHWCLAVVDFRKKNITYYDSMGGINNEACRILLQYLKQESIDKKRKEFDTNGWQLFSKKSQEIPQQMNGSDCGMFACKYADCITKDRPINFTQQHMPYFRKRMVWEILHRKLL

hSENP8 (deNEDDylase) = molecular target: T3, hSENP8 (deNEDDylase) (Homo sapiens, UniProt Q96LD8); assay: fluorogenic substrate; type: biochemical; details: read-out: IC50 hSENP8 (deNEDDylase); substrate LRGG-AFC
T3 sequence (Q96LD8 1-212): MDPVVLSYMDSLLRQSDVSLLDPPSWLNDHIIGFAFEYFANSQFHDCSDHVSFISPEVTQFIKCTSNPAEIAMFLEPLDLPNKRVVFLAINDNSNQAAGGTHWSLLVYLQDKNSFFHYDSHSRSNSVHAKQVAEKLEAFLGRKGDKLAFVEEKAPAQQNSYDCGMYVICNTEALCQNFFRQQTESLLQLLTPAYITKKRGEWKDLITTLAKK

PfSENP1 [4] = molecular target: T1, PfSENP1; assay: Reversibility of PfSENP1 inhibition; type: biochemical; details: 200 µM inhibitor, 2 hr 37°C, then dilution and Ni-NTA enrichment
Outline: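 PfSENP1 (200 nM) exposed to test compound (200 µM), N-ethylmaleimide (10 mM) or DMSO for 2 hr at 37°C. Input sample taken. Treated enzyme then diluted, recaptured on Ni2+-NTA and eluted with 300 mM imidazole. Input and eluate each added to PfSUMO-pro; cleavage resolved by SDS-PAGE with protein stain.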

hSENP2 = molecular target: T4, hSENP2 (Homo sapiens, UniProt Q9HC62); assay: SENP fluorogenic substrate; type: biochemical; details: read-out: IC50 hSENP2; substrate QTGG-AFC
T4 sequence (Q9HC62 1-589): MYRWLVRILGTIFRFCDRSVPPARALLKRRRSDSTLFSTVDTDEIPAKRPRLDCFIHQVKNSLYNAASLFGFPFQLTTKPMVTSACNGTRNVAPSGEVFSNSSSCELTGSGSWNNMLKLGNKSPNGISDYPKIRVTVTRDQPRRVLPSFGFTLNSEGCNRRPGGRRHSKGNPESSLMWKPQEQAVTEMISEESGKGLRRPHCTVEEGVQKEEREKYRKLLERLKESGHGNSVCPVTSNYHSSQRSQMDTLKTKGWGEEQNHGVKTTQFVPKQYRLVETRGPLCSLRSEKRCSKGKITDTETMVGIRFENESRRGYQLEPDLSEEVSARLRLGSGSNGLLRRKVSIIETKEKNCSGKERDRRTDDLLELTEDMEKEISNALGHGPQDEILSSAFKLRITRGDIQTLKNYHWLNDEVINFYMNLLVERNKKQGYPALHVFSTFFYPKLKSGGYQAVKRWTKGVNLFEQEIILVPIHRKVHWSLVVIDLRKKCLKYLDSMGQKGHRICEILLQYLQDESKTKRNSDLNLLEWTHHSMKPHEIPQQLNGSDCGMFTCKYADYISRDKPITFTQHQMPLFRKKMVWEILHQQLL

falcipains 1/2/3 = assay: Competition for labeling with activity-based probes; type: biochemical, Plasmodium falciparum; details: mixed-stage lysates; VEA-260 0–250 µM
Outline: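 Mixed-stage P. falciparum total lysates were pretreated with test compound (0–250 µM), or with unlabelled DCG-04 (100 µM) as a competition control, then labelled with 125I-DCG-04. Proteins were resolved by SDS-PAGE, and residual probe labelling was read by autoradiography.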

hSENP6 = molecular target: T5, hSENP6 (Homo sapiens, UniProt Q9GZR1); assay: SENP fluorogenic substrate; type: biochemical; details: read-out: IC50 hSENP6; substrate LRGG-AFC
T5 sequence (Q9GZR1 1-1112): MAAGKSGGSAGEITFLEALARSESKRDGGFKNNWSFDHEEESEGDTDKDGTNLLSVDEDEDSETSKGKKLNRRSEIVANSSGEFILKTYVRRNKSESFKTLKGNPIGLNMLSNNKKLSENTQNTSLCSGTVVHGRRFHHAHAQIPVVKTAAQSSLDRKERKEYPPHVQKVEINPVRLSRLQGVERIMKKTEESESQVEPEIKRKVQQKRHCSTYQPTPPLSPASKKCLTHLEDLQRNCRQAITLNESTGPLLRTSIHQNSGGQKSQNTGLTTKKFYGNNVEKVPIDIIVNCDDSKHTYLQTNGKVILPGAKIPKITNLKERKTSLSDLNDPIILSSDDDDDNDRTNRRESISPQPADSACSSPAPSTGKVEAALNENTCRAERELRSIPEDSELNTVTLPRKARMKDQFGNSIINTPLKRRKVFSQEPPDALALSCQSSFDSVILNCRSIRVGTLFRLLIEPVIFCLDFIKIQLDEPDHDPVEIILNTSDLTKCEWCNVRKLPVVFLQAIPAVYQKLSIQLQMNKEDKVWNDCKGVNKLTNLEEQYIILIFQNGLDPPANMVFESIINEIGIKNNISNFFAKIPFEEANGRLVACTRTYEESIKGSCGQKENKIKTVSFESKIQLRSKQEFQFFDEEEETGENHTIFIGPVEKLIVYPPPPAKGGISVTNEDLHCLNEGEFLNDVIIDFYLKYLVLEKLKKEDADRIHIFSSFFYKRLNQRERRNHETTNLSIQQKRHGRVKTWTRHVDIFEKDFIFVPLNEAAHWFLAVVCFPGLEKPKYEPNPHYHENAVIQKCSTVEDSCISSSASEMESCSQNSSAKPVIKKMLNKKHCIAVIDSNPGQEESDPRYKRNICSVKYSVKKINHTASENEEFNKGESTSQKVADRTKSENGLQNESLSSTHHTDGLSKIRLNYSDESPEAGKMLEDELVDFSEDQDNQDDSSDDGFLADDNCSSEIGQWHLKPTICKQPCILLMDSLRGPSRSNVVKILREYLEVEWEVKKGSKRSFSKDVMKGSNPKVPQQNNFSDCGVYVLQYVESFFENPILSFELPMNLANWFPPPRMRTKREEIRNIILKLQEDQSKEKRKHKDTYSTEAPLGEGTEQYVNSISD

UCH-L3 = molecular target: T6, UCH-L3 (Homo sapiens, UniProt P15374); assay: DUB fluorogenic substrate; type: biochemical; details: read-out: IC50 UCH-L3; substrate LRGG-AFC
T6 sequence (P15374 1-230): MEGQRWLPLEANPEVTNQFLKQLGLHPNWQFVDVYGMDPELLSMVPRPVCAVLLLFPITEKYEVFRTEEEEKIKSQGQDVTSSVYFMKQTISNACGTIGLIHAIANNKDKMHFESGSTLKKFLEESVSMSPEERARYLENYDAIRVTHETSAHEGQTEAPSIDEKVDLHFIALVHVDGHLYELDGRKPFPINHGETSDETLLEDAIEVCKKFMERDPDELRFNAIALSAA

Structure (SMILES): CCN1C(=O)C=CC1=O [NEM, N-ethylmaleimide, reference compound]
- inhibition of PfSENP activity in parasite lysates [1]: processing activity could be blocked
- inhibition of PfSUMO-pro cleavage by recombinant PfSENP1 (PfSENP1 [2]): cleavage was inhibited

Structure (SMILES): O=C(O)c1cccc(C(=O)NCc2ccc(C(=O)NNC(=O)[C@H]3O[C@@H]3C(=O)N(Cc3cccc4ccccc34)Cc3cccc4ccccc34)cc2)c1 [VEA-260]
- IC50 (PfSENP1 [3]): 16.2 µM
- IC50 (hSENP1): 7.1 µM
- IC50 (hSENP8 (deNEDDylase)): 9.1 µM
- reversibility of PfSENP1 inhibition (PfSENP1 [4]): irreversible inhibitor
- IC50 (hSENP2): 3.7 µM
- inhibition of falcipains (residual probe labeling) (falcipains 1/2/3): did not inhibit any of the falcipains
- IC50 (hSENP6): > 100 µM
- inhibition of PfSENP activity in parasite lysates [1]: as potent as the original JCP-666
- inhibition of PfSUMO-pro cleavage by recombinant PfSENP1 (PfSENP1 [2]): as potent as the original JCP-666
- IC50 (UCH-L3): ~100 µM
